Measurements: ChEMBL document CHEMBL1138814, “Synthesis, antiviral activity, and mode of action of some 3-substituted 2,5,6-trichloroindole 2'- and 5'-deoxyribonucleosides” (J Med Chem, 2004)

Experiments:
[1] = test system: HFF; experiment: Inhibitory concentration required against human cytomegalovirus (HCMV) expressed in HFF cells was determined by plaque reduction assay; assay type: functional, cell-based
Method in brief: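 HCMV Towne strain at about 100 pfu/cm² was adsorbed onto HFF monolayers. Compounds from 10 mg/mL DMSO stocks were diluted in growth medium and added at four to eight concentrations in duplicate wells. After 7–10 days at 37 °C, cells were fixed and stained with crystal violet and plaques counted microscopically. Percent plaque reduction versus no drug was regressed against log concentration to give IC50.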

[2] = test system: HFF; experiment: Cytotoxicity produced in stationary HFF cells was determined by microscopic inspection of uninfected cells; assay type: functional, cell-based; settings: Homo sapiens
Method in brief: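 Cytotoxicity was scored visually by microscopy on stationary HFF cells not affected by virus, at the time of HCMV plaque enumeration, in duplicate wells. IC50 came from linear regression of percent inhibition against log concentration.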

[3] = Inhibitory concentration required against herpes simplex virus type-1 (HSV-1) expressed in BSC-1 cells was determined by ELISA assay; assay type: functional, cell-based, Cercopithecidae
Method in brief: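 BSC-1 cells (10 000/well, MEM(E) with 10% calf serum) were incubated overnight. Drug (quadruplicate) and HSV-1 at 100 pfu/well were then added, followed by 3 days at 37 °C. Plates were blocked and probed with HRP-conjugated rabbit anti-HSV-1 antibody, developed with TMB and stopped with H2SO4, with absorbance read at 450 and 570 nm. Percent absorbance reduction versus no drug was regressed against log concentration to give IC50.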

[4] = Cytotoxicity against KB cells was determined by crystal violet staining and spectrophotometric quantitation of dye eluted from stained cells; assay type: functional, cell-based; settings: Homo sapiens
Method in brief: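 KB cells were seeded at 3000–5000 per well and incubated overnight. Compound was added at six to eight concentrations for 48 h at 37 °C in CO2, covering two population doublings. Cells were fixed in 95% ethanol and stained with 0.1% crystal violet, and the dye was eluted with acidified ethanol and read at 570 nm. IC50 came from regression of percent inhibition against log concentration.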

[5] = test system: HFF; experiment: Inhibitory concentration required against human cytomegalovirus (HCMV) C4 strain (UL56 + UL89 mutant gene) expressed in HFF cells was determined by plaque reduction assay; assay type: functional, cell-based
Method in brief: (§1)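 HFF monolayers in 24-well dishes were infected with about 100 pfu HCMV per cm² (wild type Towne; mutant strains carry UL56, UL89 or UL56 + UL89 mutations). After adsorption, drug from 10 mg/mL DMSO stock was diluted in medium and added at four to eight concentrations in duplicate wells. Cells were held 7–10 days at 37 °C, then crystal-violet stained and plaques counted against no-drug controls. IC50 came from linear regression of % inhibition versus log10 concentration, averaged over two experiments.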

[6] = test system: HFF; experiment: Inhibitory concentration required against human cytomegalovirus (HCMV) wild type expressed in HFF cells was determined by plaque reduction assay; assay type: functional, cell-based; method in brief: as §1
[7] = test system: HFF; experiment: Inhibitory concentration required against human cytomegalovirus (HCMV) r56 strain (UL56 mutant gene) expressed in HFF cells was determined by plaque reduction assay; assay type: functional, cell-based; method in brief: as §1
[8] = test system: HFF; experiment: Inhibitory concentration required against human cytomegalovirus (HCMV) D10 strain (UL89 mutant gene) expressed in HFF cells was determined by plaque reduction assay; assay type: functional, cell-based; method in brief: as §1

Row | SMILES | IC50 [1] | IC50 [2] | IC50 [3] | IC50 [4] | IC50 [5] | IC50 [6] | IC50 [7] | IC50 [8]
1 | OC[C@H]1O[C@@H](n2c(Cl)nc3cc(Cl)c(Cl)cc32)C[C@@H]1O | 20 µM | > 100 µM |  |  |  |  |  | 
2 | OC[C@H]1O[C@@H](n2c(Cl)c(-c3ccco3)c3cc(Cl)c(Cl)cc32)C[C@@H]1O | 3.6 µM | 3.2 µM | 20 µM | 50 µM |  |  |  | 
3 | OC[C@H]1O[C@@H](n2c(Cl)c(-c3ccsc3)c3cc(Cl)c(Cl)cc32)C[C@@H]1O | 38 µM | 32 µM | 20 µM | 50 µM |  |  |  | 
4 | COc1c(C#N)c2cc(Cl)c(Cl)cc2n1[C@H]1C[C@H](O)[C@@H](CO)O1 | 68 µM | > 100 µM | 90 µM | > 100 µM |  |  |  | 
5 | COc1c(C=O)c2cc(Cl)c(Cl)cc2n1[C@H]1C[C@H](O)[C@@H](CO)O1 | > 100 µM | 100 µM | > 100 µM | 20 µM |  |  |  | 
6 | CC(=O)c1c(Cl)n([C@H]2C[C@H](O)[C@@H](CO)O2)c2cc(Cl)c(Cl)cc12 | 0.3 µM | > 100 µM | 8 µM | 400 µM | 2.1 µM | 0.22 µM | 1.8 µM | 0.76 µM
7 | N#Cc1c(Cl)n([C@H]2C[C@H](O)[C@@H](CO)O2)c2cc(Cl)c(Cl)cc12 | 0.3 µM | 32 µM | 35 µM | 60 µM |  |  |  | 
8 | CC(=O)c1c(Br)n([C@H]2C[C@H](O)[C@@H](CO)O2)c2cc(Cl)c(Cl)cc12 | 0.34 µM | > 100 µM | > 100 µM | > 100 µM |  |  |  | 
9 | OC[C@H]1O[C@@H](n2c(Br)nc3cc(Cl)c(Cl)cc32)C(O)[C@@H]1O (single isomer, unassigned) |  |  | 130 µM | > 100 µM | 29 µM | 0.99 µM | 6.7 µM | 12 µM
10 | OC[C@H]1O[C@@H](n2c(Cl)nc3cc(Cl)c(Cl)cc32)C(O)[C@@H]1O (single isomer, unassigned) |  |  | 102 µM | 210 µM |  |  |  | 
11 | N#Cc1c(Cl)n(C2O[C@H](CO)[C@@H](O)C2O)c2cc(Cl)c(Cl)cc12 (single isomer, unassigned) |  |  | > 100 µM | 35 µM |  |  |  | 
12 | N#Cc1c(Cl)n(C2O[C@H](CN=[N+]=[N-])[C@@H](O)C2O)c2cc(Cl)c(Cl)cc12 (single isomer, unassigned) | 3 µM | > 100 µM | 15 µM | 60 µM |  |  |  | 
13 | O=Cc1c(Cl)n(C2O[C@H](CO)[C@@H](O)C2O)c2cc(Cl)c(Cl)cc12 (single isomer, unassigned) |  |  | 40 µM | 45 µM | 4.8 µM | 0.46 µM | 1.8 µM | 0.88 µM
14 | CC(=O)c1c(Cl)n(C2O[C@H](CO)[C@@H](O)C2O)c2cc(Cl)c(Cl)cc12 (single isomer, unassigned) |  |  |  |  | 6.2 µM | 0.26 µM | 1.2 µM | 0.72 µM
15 | C[C@H]1OC(n2c(Cl)nc3cc(Cl)c(Cl)cc32)C(O)[C@@H]1O (single isomer, unassigned) | 0.36 µM | 100 µM |  |  |  |  |  | 
16 | CC(=O)OC[C@H]1OC(n2c(Cl)c(C=O)c3cc(Cl)c(Cl)cc32)C(O)[C@@H]1O (single isomer, unassigned) |  |  |  |  | 3.3 µM | 0.22 µM | 1.6 µM | 0.88 µM
17 | C[C@H]1OC(n2c(Cl)c(C=O)c3cc(Cl)c(Cl)cc32)C(O)[C@@H]1O (single isomer, unassigned) | 0.3 µM | 32 µM | 20 µM | 25 µM |  |  |  | 
18 | [N-]=[N+]=NC[C@H]1OC(n2c(Cl)c(C=O)c3cc(Cl)c(Cl)cc32)C(O)[C@@H]1O (single isomer, unassigned) | 0.32 µM | 32 µM | 10 µM | 25 µM |  |  |  | 
19 | C[C@H]1OC(n2c(Cl)c(C#N)c3cc(Cl)c(Cl)cc32)C(O)[C@@H]1O (single isomer, unassigned) | 0.19 µM | 32 µM | 32 µM | 40 µM |  |  |  | 
20 | N#Cc1c(Cl)n(C2O[C@H](CF)[C@@H](O)C2O)c2cc(Cl)c(Cl)cc12 (single isomer, unassigned) | 2.7 µM | 32 µM | 40 µM | 50 µM |  |  |  | 
21 | O=Cc1c(Cl)n(C2O[C@H](CF)[C@@H](O)C2O)c2cc(Cl)c(Cl)cc12 (single isomer, unassigned) | 0.6 µM | 32 µM | 20 µM | 20 µM |  |  |  | 
22 | Nc1nc2c(ncn2COC(CO)CO)c(=O)[nH]1 [GANCICLOVIR] |  | > 100 µM | 3.5 µM | > 100 µM | 2.5 µM | 1.2 µM | 1.2 µM | 1.2 µM
